The text below walks through data of article PMC3873001 (Bioorganic & medicinal chemistry, 2013).

Data set [1] has as its system T. b. rhodesiense bloodstream form trypomastigotes (STIB 900). The data set is described as follows: In vitro growth inhibition of T. b. rhodesiense bloodstream form trypomastigotes. The format is cell-based, Trypanosoma b. rhodesiense. To be noted: for SI (T.b.rhod.): SI = IC50 in L6 cells / IC50 in T.b. rhodesiense; for IC50: Trypanosoma brucei, RHODESIENSE|STIB900, read-out: T.b.rhod. IC-50; for activity designation against T.b. rhodesiense: TDR criteria on IC50; for reduction of anti-HAT activity compared to 3-nitrotriazole counterpart: 2-nitroimidazole analog vs 3-nitrotriazole counterpart (13 vs 9; 14 vs 11).

Data set [2] concerns T. cruzi amastigotes (Tulahuen C4) in infected L6 myoblasts. Briefly: In vitro growth inhibition of T. cruzi amastigotes in infected L6 myoblasts. The format is cell-based. Conditions: for IC50: Trypanosoma cruzi, TULAHUEN, L6, read-out: T. cruzi IC-50; for reduction of antichagasic activity compared to 5: compared to compound 5; for reduction of antichagasic activity compared to 3-nitrotriazole counterpart: 2-nitroimidazole analog vs 3-nitrotriazole counterpart (13 vs 9; 14 vs 11).

Data set [3] relates to L. donovani axenic amastigotes (MHOM-ET-67/L82). The data set is described as follows: In vitro growth inhibition of axenically cultured L. donovani amastigotes. Conditions: for IC50: Leishmania donovani, read-out: L.don. axen. IC-50; for SI (L.don. axen.): SI = IC50 in L6 cells / IC50 in L. donovani. The format is cell-based, Leishmania donovani.
Data set [4] in a line: Cytotoxicity assessment using L6 cells. The format is cell-based. To be noted: rat, L6 cells (rat skeletal myoblasts). In a few lines:
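Rat skeletal myoblasts (L6) were tested for growth inhibition as the host-cell toxicity counterpart to the parasite assays. IC50 was calculated by linear regression from sigmoidal dose-inhibition curves. Values are means of two independent assays, varying by less than ±50%.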

The structures appear in SMILES notation. Some results are limits rather than exact numbers.

Take `Cl.Cl.O=[N+]([O-])c1ncn(CCCCN2CCN(Cc3ccc(C(F)(F)F)cc3)CC2)n1` [Compound 2]: in data set [1], the “SI (T.b.rhod.)” value is given as 99 and the IC50 came out at 1.2 µM. Also, in data set [2], the IC50 is 0.412 µM. In data set [3], the IC50 was 44.5 µM and the “SI (L.don. axen.)” value was 3.
In data set [4], `COc1ccc(N2CCN(CCCn3cnc([N+](=O)[O-])n3)CC2)cc1` [Compound 9, 1-(4-methoxyphenyl)-4-[3-(3-nitro-1H-1,2,4-triazol-1-yl)propyl]piperazine dihydro-chloride] registered an IC50 of 125 µM.
With `Cl.Cl.Cl.Cl.O=[N+]([O-])c1ncn(CCCN2CCN(c3ccc(Cl)c(Cl)c3)CC2)n1` [Compound 7, 1-(3,4-dichlorophenyl)-4-[3-(3-nitro-1H-1,2,4-triazol-1-yl)propyl]piperazine dihydrochloride], in data set [1], the “activity designation against T.b. rhodesiense” value was “active”.
As for `O=[N+]([O-])c1nccn1CCCCNc1nc2ccc(Cl)cc2s1` [Compound 20, 6-chloro-N-[4-(2-nitro-1H-imidazol-1-yl)butyl]-1,3-benzothiazol-2-amine], the IC50 in data set [3] turned out to be 7.3 µM.
For the molecule `Cl.Cl.O=[N+]([O-])c1ncn(CCCN2CCN(c3ccc(C(F)(F)F)cc3)CC2)n1` [Compound 3], in data set [1], the “SI (T.b.rhod.)” value was 10 and the IC50 came to 5.33 µM. For the same molecule, the IC50 in data set [2] is 0.04 µM. In addition, in data set [3], the IC50 was found to be 25.9 µM and the “SI (L.don. axen.)” value is listed as 2.
Regarding `O=[N+]([O-])c1ncn(CCCNc2nc3ccc(Cl)cc3s2)n1` [Compound 15, 6-chloro-N-[3-(3-nitro-1H-1,2,4-triazol-1-yl)propyl]-1,3-benzothiazol-2-amine], the “activity designation against T.b. rhodesiense” value in data set [1] is given as “active”. Further, the “activity designation against L. donovani” value in data set [3] (TDR criteria on IC50) was “moderately active (IC50 = 1.0-6.0 μM)”.
Regarding `O=[N+]([O-])c1ncn(CCCCNc2nc3ccc(Cl)cc3s2)n1` [Compound 17, 6-chloro-N-[4-(3-nitro-1H-1,2,4-triazol-1-yl)butyl]-1,3-benzothiazol-2-amine], in data set [1], the “activity designation against T.b. rhodesiense” value is reported as “active”.
On to `Cl.Cl.O=[N+]([O-])c1ncn(CCCN2CCN(Cc3ccc(C(F)(F)F)cc3)CC2)n1` [Compound 1], for which the IC50 is 1.38 µM in data set [1], 0.34 µM in data set [2], 58.1 µM in data set [3] and over 191 µM in data set [4]. For the same molecule, the “SI (L.don. axen.)” value in data set [3] is on record as over 3.
With `Cl.Cl.O=[N+]([O-])c1ncn(CCCN2CCN(c3ncccn3)CC2)n1` [Compound 4, 2-{4-[3-(3-nitro-1H-1,2,4-triazol-1-yl)propyl]piperazin-1-yl}pyrimidine dihydrochloride], in data set [2], the “reduction of antichagasic activity compared to 5” value is 2 fold.
As to `O=[N+]([O-])c1ncn(CCCN2CCN(c3ccncc3)CC2)n1` [Compound 6, 1-[3-(3-nitro-1H-1,2,4-triazol-1-yl)propyl]-4-(pyridin-4-yl)piperazine], the “reduction of antichagasic activity compared to 5” value in data set [2] is recorded as “more than 10 fold”.
As for `Cl.Cl.Cl.Cl.O=[N+]([O-])c1nccn1CCCN1CCN(Cc2ccc(Cl)c(Cl)c2)CC1` [Compound 14, 1-[(3,4-dichlorophenyl)methyl]-4-[3-(2-nitro-1H-imidazol-1-yl)propyl]piperazine dihydrochloride], the “reduction of anti-HAT activity compared to 3-nitrotriazole counterpart” value in data set [1] was about 14 fold. The “reduction of antichagasic activity compared to 3-nitrotriazole counterpart” value in data set [2] is “about 33 fold”.
On to `COc1ccc(N2CCN(CCCn3ccnc3[N+](=O)[O-])CC2)cc1.Cl.Cl` [Compound 13, 1-(4-methoxyphenyl)-4-[3-(2-nitro-1H-imidazol-1-yl)propyl]piperazine dihydro-chloride], for which the “reduction of anti-HAT activity compared to 3-nitrotriazole counterpart” value in data set [1] is on record as about 2 fold. Further, the “reduction of antichagasic activity compared to 3-nitrotriazole counterpart” value in data set [2] was “about 62 fold”.
